Laboratory results as given in ChEMBL document CHEMBL4330143, “Maximizing ER-α Degradation Maximizes Activity in a Tamoxifen-Resistant Breast Cancer Model: Identification of GDC-0927” (ACS Med Chem Lett, 2019).
Active and inactive are the calls of the source. The calls are words filed in the database; no cut-off is given here.

Tests used:
[1] = Unbound Cmax in nude mouse xenografted with tamoxifen-resistant human MCF7 cells at 100 mg/kg, po daily for 28 days measured on day 28 post last dose; format: ADME, organism-based; conditions: in vivo, 672 h
How it was run: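 Tamoxifen-resistant MCF-7 xenograft mice carrying subcutaneous 0.72 mg estradiol pellets. Plasma pharmacokinetics sampled on day 28 of the study, at take-down.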

Cytochrome P450 2C8 = target: T1, Cytochrome P450 2C8 (Homo sapiens, UniProt P10632); assay: Inhibition of CYP2C8 (unknown origin); format: ADME
T1 sequence (P10632 whole entry): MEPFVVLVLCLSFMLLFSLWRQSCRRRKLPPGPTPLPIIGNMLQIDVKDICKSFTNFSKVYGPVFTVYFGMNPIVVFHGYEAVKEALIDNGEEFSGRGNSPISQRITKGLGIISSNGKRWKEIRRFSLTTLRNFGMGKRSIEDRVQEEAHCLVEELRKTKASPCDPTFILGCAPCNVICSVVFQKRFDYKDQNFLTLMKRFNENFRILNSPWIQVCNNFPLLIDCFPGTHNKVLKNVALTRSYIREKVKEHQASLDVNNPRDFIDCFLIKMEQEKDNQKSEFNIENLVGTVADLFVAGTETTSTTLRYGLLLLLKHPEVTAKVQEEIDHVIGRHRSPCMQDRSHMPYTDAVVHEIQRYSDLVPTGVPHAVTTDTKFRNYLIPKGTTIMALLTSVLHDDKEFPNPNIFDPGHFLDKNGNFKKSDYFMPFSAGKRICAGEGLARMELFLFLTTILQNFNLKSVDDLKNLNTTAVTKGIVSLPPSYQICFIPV

Cytochrome P450 1A2 = target: T2, Cytochrome P450 1A2 (Homo sapiens, UniProt P05177); assay: Competitive inhibition of CYP1A2 (unknown origin); format: ADME
T2 sequence (P05177 whole entry): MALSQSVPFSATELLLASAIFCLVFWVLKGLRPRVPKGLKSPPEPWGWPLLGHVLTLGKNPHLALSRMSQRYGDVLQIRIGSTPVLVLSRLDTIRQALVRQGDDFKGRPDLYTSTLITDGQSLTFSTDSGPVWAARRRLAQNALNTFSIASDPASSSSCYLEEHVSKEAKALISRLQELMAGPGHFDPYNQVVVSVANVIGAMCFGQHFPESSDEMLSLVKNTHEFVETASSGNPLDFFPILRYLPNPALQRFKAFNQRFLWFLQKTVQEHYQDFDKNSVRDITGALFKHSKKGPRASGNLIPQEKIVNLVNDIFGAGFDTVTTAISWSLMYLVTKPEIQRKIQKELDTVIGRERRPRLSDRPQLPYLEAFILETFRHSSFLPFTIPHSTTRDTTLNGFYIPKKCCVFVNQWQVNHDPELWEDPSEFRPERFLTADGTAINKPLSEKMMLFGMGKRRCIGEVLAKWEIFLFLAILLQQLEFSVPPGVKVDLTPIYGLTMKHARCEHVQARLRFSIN

[2] = target: T3, Progesterone receptor (Homo sapiens) (UniProt P06401); assay: Antagonist activity at PR-A (unknown origin) by transcriptional reporter assay
T3 sequence (whole entry): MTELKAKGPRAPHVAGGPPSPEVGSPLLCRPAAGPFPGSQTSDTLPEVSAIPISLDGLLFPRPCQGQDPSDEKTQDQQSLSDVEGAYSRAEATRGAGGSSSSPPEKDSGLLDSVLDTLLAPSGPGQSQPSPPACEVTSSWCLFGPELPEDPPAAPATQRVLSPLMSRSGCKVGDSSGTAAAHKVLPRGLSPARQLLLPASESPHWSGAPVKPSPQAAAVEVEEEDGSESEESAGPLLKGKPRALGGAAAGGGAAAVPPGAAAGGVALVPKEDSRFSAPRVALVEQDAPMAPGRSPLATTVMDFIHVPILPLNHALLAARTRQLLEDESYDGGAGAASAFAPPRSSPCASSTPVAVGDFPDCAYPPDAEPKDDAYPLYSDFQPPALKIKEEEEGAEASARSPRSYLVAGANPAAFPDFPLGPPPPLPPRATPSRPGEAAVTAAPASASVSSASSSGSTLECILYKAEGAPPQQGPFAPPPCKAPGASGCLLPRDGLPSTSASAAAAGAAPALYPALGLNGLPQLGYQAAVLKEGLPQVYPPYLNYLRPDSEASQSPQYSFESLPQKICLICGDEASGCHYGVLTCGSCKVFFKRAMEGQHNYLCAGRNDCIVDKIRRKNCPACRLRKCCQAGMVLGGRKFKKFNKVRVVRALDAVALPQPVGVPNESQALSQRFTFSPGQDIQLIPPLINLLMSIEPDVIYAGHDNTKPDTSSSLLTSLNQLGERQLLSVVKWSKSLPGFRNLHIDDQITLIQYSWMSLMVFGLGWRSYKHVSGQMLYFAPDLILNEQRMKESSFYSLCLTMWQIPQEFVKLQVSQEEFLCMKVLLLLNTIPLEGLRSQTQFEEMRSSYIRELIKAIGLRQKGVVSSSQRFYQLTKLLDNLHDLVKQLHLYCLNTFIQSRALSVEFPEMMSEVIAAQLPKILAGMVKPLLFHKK

Mus musculus = assay: In vivo induction of ERalpha degradation in tumor of nude mouse xenografted with tamoxifen-resistant human MCF7 cells at 100 mg/kg, po daily for 28 days measured on day 28 post last dose; format: functional, organism-based
How it was run: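 Tamoxifen-resistant MCF-7 tumours grown subcutaneously in mice, with estradiol supplied from subcutaneous 0.72 mg estradiol pellets.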

MCF7 = assay: Antiproliferative activity against human MCF7 cells after 5 days by CellTiter-Glo assay; conditions: MCF7, 120 h
[3] = target: Voltage-gated inwardly rectifying potassium channel KCNH2 (Homo sapiens, UniProt Q12809); assay: Inhibition of human ERG by patch clamp method
Cytochrome P450 3A4 = Cytochrome P450 3A4 (Homo sapiens, UniProt P08684); assay: Competitive inhibition of CYP3A4 (unknown origin); format: ADME
[4] = Genotoxicity in Salmonella typhimurium TA100 by Ames test; format: toxicity; conditions: salmonella enterica subsp. enterica serovar […]
[5] = Oral bioavailability in rat at 10 mg/kg daily for 3 days measured on day 3 post last dose; format: ADME, organism-based; conditions: in vivo

Cytochrome P450 3A4, sequence (P08684 whole entry): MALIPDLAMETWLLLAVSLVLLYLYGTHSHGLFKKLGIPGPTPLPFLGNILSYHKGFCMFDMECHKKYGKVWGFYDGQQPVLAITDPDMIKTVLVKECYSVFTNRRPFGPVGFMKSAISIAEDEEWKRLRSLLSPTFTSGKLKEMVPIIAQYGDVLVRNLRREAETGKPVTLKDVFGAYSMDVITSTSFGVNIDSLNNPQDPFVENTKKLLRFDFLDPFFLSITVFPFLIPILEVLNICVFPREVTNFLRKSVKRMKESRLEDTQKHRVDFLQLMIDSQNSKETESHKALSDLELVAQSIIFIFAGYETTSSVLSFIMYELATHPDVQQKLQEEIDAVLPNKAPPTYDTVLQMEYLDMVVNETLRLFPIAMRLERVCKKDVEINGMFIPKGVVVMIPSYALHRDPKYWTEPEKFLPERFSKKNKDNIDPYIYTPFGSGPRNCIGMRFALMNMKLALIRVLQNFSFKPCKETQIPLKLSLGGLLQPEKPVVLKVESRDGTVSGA
Voltage-gated inwardly rectifying potassium channel KCNH2, sequence (Q12809 whole entry): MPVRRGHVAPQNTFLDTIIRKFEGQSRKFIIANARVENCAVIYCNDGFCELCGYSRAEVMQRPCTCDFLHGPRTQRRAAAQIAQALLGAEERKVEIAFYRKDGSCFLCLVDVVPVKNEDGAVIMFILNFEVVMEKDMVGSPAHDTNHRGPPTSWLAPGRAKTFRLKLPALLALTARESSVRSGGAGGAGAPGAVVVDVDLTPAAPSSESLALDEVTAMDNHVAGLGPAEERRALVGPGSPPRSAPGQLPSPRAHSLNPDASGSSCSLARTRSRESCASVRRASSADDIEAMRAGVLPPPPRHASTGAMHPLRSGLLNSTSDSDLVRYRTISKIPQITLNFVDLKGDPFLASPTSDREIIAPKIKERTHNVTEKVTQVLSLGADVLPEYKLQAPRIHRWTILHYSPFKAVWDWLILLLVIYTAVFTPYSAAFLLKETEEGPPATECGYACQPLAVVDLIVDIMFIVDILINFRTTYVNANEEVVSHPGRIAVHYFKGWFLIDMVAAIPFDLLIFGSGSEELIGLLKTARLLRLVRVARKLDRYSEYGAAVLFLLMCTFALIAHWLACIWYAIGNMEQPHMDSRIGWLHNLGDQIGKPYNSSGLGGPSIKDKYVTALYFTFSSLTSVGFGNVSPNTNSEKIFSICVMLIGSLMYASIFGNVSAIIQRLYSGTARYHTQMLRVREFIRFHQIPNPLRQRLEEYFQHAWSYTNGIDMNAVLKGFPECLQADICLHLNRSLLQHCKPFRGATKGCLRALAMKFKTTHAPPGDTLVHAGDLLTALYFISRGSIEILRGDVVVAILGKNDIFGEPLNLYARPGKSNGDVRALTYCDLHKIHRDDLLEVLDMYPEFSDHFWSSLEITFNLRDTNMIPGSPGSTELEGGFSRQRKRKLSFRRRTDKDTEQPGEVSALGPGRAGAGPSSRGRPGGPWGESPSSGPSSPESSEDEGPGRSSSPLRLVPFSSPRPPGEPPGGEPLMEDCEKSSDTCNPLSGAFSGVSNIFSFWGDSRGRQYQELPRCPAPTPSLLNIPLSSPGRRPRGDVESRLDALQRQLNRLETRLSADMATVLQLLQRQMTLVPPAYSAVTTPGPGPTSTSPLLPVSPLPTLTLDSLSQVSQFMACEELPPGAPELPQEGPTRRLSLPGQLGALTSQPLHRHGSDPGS

CC1=C(c2cccc(O)c2)[C@H](c2ccc(OCCN3CC(CF)C3)cc2)Oc2ccc(O)cc21
fCmax [1]: 0.018 µg/mL | IC50 (Cytochrome P450 2C8): 3 µM | IC50 (Cytochrome P450 1A2): > 10 µM | inhibition [2]: inactive | Activity (Mus musculus): Active | IC50 (MCF7): 0.0001 µM | IC50 [3]: 4.6 µM | IC50 (Cytochrome P450 3A4): > 10 µM | Activity [4]: Non-Toxic | bioavailability [5]: 10%
